This passage reports inhibition, Ratio and Activity results from ChEMBL document CHEMBL3124808, “C-peptide inhibitors of Ebola virus glycoprotein-mediated cell entry: effects of conjugation to cholesterol and side chain-side chain crosslinking” (Bioorg Med Chem Lett, 2013).

The source made the active and inactive calls. The rule behind the calls is not given here. Where a SMILES comes first, the peptide text is derived from it. The star is where a group is joined. X1 = CC(C)CCC[C@@H](C)[C@H]1CC[C@H]2[C@@H]3CC=C4C[C@@H](OC(=O)C*)CC[C@]4(C)[C@H]3CC[C@]12C Some results are limits rather than exact numbers.

Common to all, as to format: cell-based
Series [1] deals with T1, Envelope glycoprotein (Zaire ebolavirus (strain Mayinga-76) (ZEBOV) (Zaire Ebola virus)) (UniProt Q05320).
T1 sequence (whole entry): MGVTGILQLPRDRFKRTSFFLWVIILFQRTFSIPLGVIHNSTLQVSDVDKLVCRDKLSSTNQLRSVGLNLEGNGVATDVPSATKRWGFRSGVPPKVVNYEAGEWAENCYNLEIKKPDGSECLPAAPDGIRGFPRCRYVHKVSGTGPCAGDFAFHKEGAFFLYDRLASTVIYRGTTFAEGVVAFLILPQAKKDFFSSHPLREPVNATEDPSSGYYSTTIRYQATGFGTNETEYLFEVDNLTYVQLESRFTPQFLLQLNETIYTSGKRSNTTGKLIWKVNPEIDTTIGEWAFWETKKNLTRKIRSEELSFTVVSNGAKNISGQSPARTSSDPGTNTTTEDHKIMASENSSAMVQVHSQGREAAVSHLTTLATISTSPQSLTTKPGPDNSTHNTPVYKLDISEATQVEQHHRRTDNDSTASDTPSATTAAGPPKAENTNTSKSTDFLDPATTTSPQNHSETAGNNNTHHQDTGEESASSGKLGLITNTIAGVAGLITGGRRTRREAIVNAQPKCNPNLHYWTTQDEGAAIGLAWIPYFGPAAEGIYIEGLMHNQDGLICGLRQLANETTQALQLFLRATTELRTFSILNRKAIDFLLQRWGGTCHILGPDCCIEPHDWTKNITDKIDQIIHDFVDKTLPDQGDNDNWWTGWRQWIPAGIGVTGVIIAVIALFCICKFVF
As to the kind of experiment: Inhibition of Vesicular stomatitis virus particle bearing EBOV glycoprotein-mediated viral entry in African green monkey Vero cells at 20 uM incubated for 1 hr prior to viral addition measured after 1 hr by fluorescence microscopy relative to control. Put shortly: (§1)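 Vero host cells were infected with VSV particles bearing the EBOV glycoprotein in place of G, with a matrix protein–eGFP fusion. Primary infection events were quantified by fluorescence confocal microscopy, and inhibition was expressed as fold or percent reduction in infection versus control.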

Series [2] concerns the target T1, Envelope glycoprotein (Zaire ebolavirus (strain Mayinga-76) (ZEBOV) (Zaire Ebola virus)). As to the kind of experiment: Inhibition of Vesicular stomatitis virus particle bearing EBOV glycoprotein-mediated viral entry in African green monkey Vero cells at 40 uM incubated for 1 hr prior to viral addition measured after 1 hr by fluorescence microscopy relative to control. In a few lines: as §1

Series [3] has as its system Vero. As to the kind of experiment: Inhibition of Vesicular stomatitis virus envelope glycoprotein G-mediated viral entry in African green monkey Vero cells at >10 uM incubated for 1 hr prior to viral addition measured after 1 hr by fluorescence microscopy relative to control.
In series [4] the test system is Vero. As to the kind of experiment: Inhibition of Vesicular stomatitis virus envelope glycoprotein G-mediated viral entry in African green monkey Vero cells at 10 uM incubated for 1 hr prior to viral addition measured after 1 hr by fluorescence microscopy relative to control.
Series [5] deals with Vero. As to the kind of experiment: Cytotoxicity against African green monkey Vero cells at 40 uM by Cyto Tox Glo assay. The note with it: chlorocebus sabaeus. In a few lines: (§2)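 Vero cells exposed to peptide were scored for tolerance by visual inspection and by a commercial cell viability assay.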
Series [6] concerns Vero. As to the kind of experiment: Cytotoxicity against African green monkey Vero cells at >15 uM by Cyto Tox Glo assay. The settings on record: chlorocebus sabaeus.
The target in series [7] is T1, Envelope glycoprotein (Zaire ebolavirus (strain Mayinga-76) (ZEBOV) (Zaire Ebola virus)). As to the kind of experiment: Inhibition of Vesicular stomatitis virus particle bearing EBOV glycoprotein-mediated viral entry in African green monkey Vero cells incubated for 1 hr prior to viral addition measured after 1 hr by fluorescence microscopy relative to control. Put shortly:
as §1

In series [8] the test system is Vero. As to the kind of experiment: Inhibition of Vesicular stomatitis virus envelope glycoprotein G-mediated viral entry in African green monkey Vero cells incubated for 1 hr prior to viral addition measured after 1 hr by fluorescence microscopy relative to control.
Series [9] addresses T1, Envelope glycoprotein (Zaire ebolavirus (strain Mayinga-76) (ZEBOV) (Zaire Ebola virus)). As to the kind of experiment: Inhibition of Vesicular stomatitis virus particle bearing EBOV glycoprotein-mediated viral entry in African green monkey Vero cells at 75 uM incubated for 1 hr prior to viral addition measured after 1 hr by fluorescence microscopy relative to control.
Series [10] relates to Vero. As to the kind of experiment: Cytotoxicity against African green monkey Vero cells at 30 to 40 uM by Cyto Tox Glo assay. The settings on record: chlorocebus sabaeus. Put shortly:
as §2

Series [11] addresses T1, Envelope glycoprotein (Zaire ebolavirus (strain Mayinga-76) (ZEBOV) (Zaire Ebola virus)). As to the kind of experiment: Inhibition of Vesicular stomatitis virus particle bearing EBOV glycoprotein-mediated viral entry in African green monkey Vero cells at >20 uM incubated for 1 hr prior to viral addition measured after 1 hr by fluorescence microscopy relative to control. In a few lines:
as §1

In series [12] the test system is Vero. As to the kind of experiment: Inhibition of Vesicular stomatitis virus envelope glycoprotein G-mediated viral entry in African green monkey Vero cells at 40 uM incubated for 1 hr prior to viral addition measured after 1 hr by fluorescence microscopy relative to control.

Turning to `CC[C@H](C)[C@H](NC(=O)CNC(=O)[C@H](CO)NC(=O)CNC(=O)[C@H](CCCCN)NC(=O)[C@H](CCCCN)NC(=O)[C@H](CCCCN)NC(=O)[C@H](CCCCN)NC(=O)[C@@H](N)CSCC(=O)O[C@H]1CC[C@@]2(C)C(=CC[C@H]3[C@@H]4CC[C@H]([C@H](C)CCCC(C)C)[C@@]4(C)CC[C@@H]32)C1)C(=O)N[C@@H](CCC(=O)O)C(=O)N1CCC[C@H]1C(=O)N[C@@H](Cc1cnc[nH]1)C(=O)N[C@@H](CC(=O)O)C(=O)N[C@@H](Cc1c[nH]c2ccccc12)C(=O)N[C@H](C(=O)N[C@@H](CCCCN)C(=O)N[C@@H](CC(N)=O)C(=O)N[C@H](C(=O)N[C@H](C(=O)N[C@@H](CC(=O)O)C(=O)N[C@@H](CCCCN)C(=O)N[C@H](C(=O)N[C@@H](CC(=O)O)C(=O)N[C@@H](CCC(N)=O)C(=O)N[C@H](C(=O)N[C@H](C(=O)N[C@@H](Cc1cnc[nH]1)C(=O)N[C@@H](CC(=O)O)C(=O)N[C@@H](Cc1ccccc1)C(=O)N[C@H](C(=O)N[C@@H](CC(=O)O)C(=O)N[C@@H](CCCCN)C(=O)O)C(C)C)[C@@H](C)CC)[C@@H](C)CC)[C@@H](C)CC)[C@@H](C)O)[C@@H](C)CC)[C@@H](C)O`, in series [1], the inhibition (usually the change of the read-out against control, counted positive when it falls) was “Active”. The Ratio in series [2] amounted to 1000. In addition, the inhibition in the series on Vero [3] is above 99%; with Vero [4], 90%. In the series with Vero [5], the Activity was 20%.

With `CC[C@H](C)[C@H](NC(=O)CNC(=O)[C@H](CO)NC(=O)CNC(=O)[C@H](CCCNC(=N)N)NC(=O)[C@H](CCCNC(=N)N)NC(=O)[C@H](CCCNC(=N)N)NC(=O)[C@H](CCC(N)=O)NC(=O)[C@H](CCCNC(=N)N)NC(=O)[C@H](CCCNC(=N)N)NC(=O)[C@H](CCCCN)NC(=O)[C@H](CCCCN)NC(=O)[C@H](CCCNC(=N)N)NC(=O)CNC(=O)[C@H](Cc1ccc(O)cc1)NC(C)=O)C(=O)N[C@@H](CCC(=O)O)C(=O)N1CCC[C@H]1C(=O)N[C@@H](Cc1cnc[nH]1)C(=O)N[C@@H](CC(=O)O)C(=O)N[C@@H](Cc1c[nH]c2ccccc12)C(=O)N[C@H](C(=O)N[C@@H](CCCCN)C(=O)N[C@@H](CC(N)=O)C(=O)N[C@H](C(=O)N[C@H](C(=O)N[C@H]1CSCC(=O)NCCC[C@H](C(=O)N[C@@H](CCC(N)=O)C(=O)N[C@H](C(=O)N[C@H](C(=O)N[C@@H](Cc2cnc[nH]2)C(=O)N[C@@H](CC(=O)O)C(=O)N[C@@H](Cc2ccccc2)C(=O)N[C@H](C(=O)N[C@@H](CC(=O)O)C(=O)N[C@@H](CCCCN)C(=O)O)C(C)C)[C@@H](C)CC)[C@@H](C)CC)NC(=O)[C@H]([C@@H](C)CC)NC(=O)[C@H](CCCCN)NC1=O)[C@@H](C)O)[C@@H](C)CC)[C@@H](C)O`, the Activity entry in the series on Vero [6] is “Toxic”. The inhibition result (in series [7]; with Vero [8]) was “Active” each time.

In series [9], `CC[C@H](C)[C@H](NC(=O)CNC(=O)[C@H](CO)NC(=O)CNC(=O)[C@H](CCCNC(=N)N)NC(=O)[C@H](CCCNC(=N)N)NC(=O)[C@H](CCCNC(=N)N)NC(=O)[C@H](CCC(N)=O)NC(=O)[C@H](CCCNC(=N)N)NC(=O)[C@H](CCCNC(=N)N)NC(=O)[C@H](CCCCN)NC(=O)[C@H](CCCCN)NC(=O)[C@H](CCCNC(=N)N)NC(=O)CNC(=O)[C@@H](N)Cc1ccc(O)cc1)C(=O)N[C@@H](CCC(=O)O)C(=O)N1CCC[C@H]1C(=O)N[C@@H](Cc1cnc[nH]1)C(=O)N[C@@H](CC(=O)O)C(=O)N[C@@H](Cc1c[nH]c2ccccc12)C(=O)N[C@H](C(=O)N[C@@H](CCCCN)C(=O)N[C@@H](CC(N)=O)C(=O)N[C@H](C(=O)N[C@H](C(=O)N[C@@H](CC(=O)O)C(=O)N[C@@H](CCCCN)C(=O)N[C@H](C(=O)N[C@@H](CC(=O)O)C(=O)N[C@@H](CCC(N)=O)C(=O)N[C@H](C(=O)N[C@H](C(=O)N[C@@H](Cc1cnc[nH]1)C(=O)N[C@@H](CC(=O)O)C(=O)N[C@@H](Cc1ccccc1)C(=O)N[C@H](C(=O)N[C@@H](CC(=O)O)C(=O)N[C@@H](CCCCN)C(=O)O)C(C)C)[C@@H](C)CC)[C@@H](C)CC)[C@@H](C)CC)[C@@H](C)O)[C@@H](C)CC)[C@@H](C)O` returned an inhibition of 99%.

Take `CC(C)CCC[C@@H](C)[C@H]1CC[C@H]2[C@@H]3CC=C4C[C@@H](O)CC[C@]4(C)[C@H]3CC[C@]12C`: in [7], the inhibition entry was “Active”.

On to `CC[C@H](C)[C@H](N)C(=O)N[C@@H](CCC(=O)O)C(=O)N1CCC[C@H]1C(=O)N[C@@H](Cc1cnc[nH]1)C(=O)N[C@@H](CC(=O)O)C(=O)N[C@@H](Cc1c[nH]c2ccccc12)C(=O)N[C@H](C(=O)N[C@@H](CCCCN)C(=O)N[C@@H](CC(N)=O)C(=O)N[C@H](C(=O)N[C@H](C(=O)N[C@@H](CC(=O)O)C(=O)N[C@@H](CCCCN)C(=O)N[C@H](C(=O)N[C@@H](CC(=O)O)C(=O)N[C@@H](CCC(N)=O)C(=O)N[C@H](C(=O)N[C@H](C(=O)N[C@@H](Cc1cnc[nH]1)C(=O)N[C@@H](CC(=O)O)C(=O)N[C@@H](Cc1ccccc1)C(=O)N[C@H](C(=O)N[C@@H](CC(=O)O)C(=O)N[C@@H](CCCCN)C(=O)NCC(=O)N[C@@H](CO)C(=O)NCC(=O)N[C@@H](CCCCN)C(=O)N[C@@H](CCCCN)C(=O)N[C@@H](CCCCN)C(=O)N[C@@H](CCCCN)C(=O)N[C@@H](CSCC(=O)O[C@H]1CC[C@@]2(C)C(=CC[C@H]3[C@@H]4CC[C@H]([C@H](C)CCCC(C)C)[C@@]4(C)CC[C@@H]32)C1)C(=O)O)C(C)C)[C@@H](C)CC)[C@@H](C)CC)[C@@H](C)CC)[C@H](C)O)[C@@H](C)CC)[C@@H](C)O`, for which the Activity with Vero [10] amounted to 20%. In addition, the inhibition result in series [1] was “Active”. Also, in series [2], the Ratio worked out at 1000. Moreover, the results for the inhibition in the series on Vero [3] and with Vero [4] were above 99% and 90%, respectively.

For `CC(C)CCC[C@@H](C)[C@H]1CC[C@H]2[C@@H]3CC=C4C[C@@H](OC(=O)CSC[C@H](NC(=O)CNC(=O)[C@H](CO)NC(=O)CNC(=O)[C@H](CCCCN)NC(=O)[C@H](CCCCN)NC(=O)[C@H](CCCCN)NC(=O)[C@@H](N)CCCCN)C(=O)O)CC[C@]4(C)[C@H]3CC[C@]12C` (H-KKKKGSGC(X1)-OH), the inhibition entry in series [1] was “Active”. In addition, the inhibition in series [11] was above 90%.

With `CC[C@H](C)[C@H](NC(=O)CNC(=O)[C@H](CO)NC(=O)CNC(=O)[C@H](CCCNC(=N)N)NC(=O)[C@H](CCCNC(=N)N)NC(=O)[C@H](CCCNC(=N)N)NC(=O)[C@H](CCC(N)=O)NC(=O)[C@H](CCCNC(=N)N)NC(=O)[C@H](CCCNC(=N)N)NC(=O)[C@H](CCCCN)NC(=O)[C@H](CCCCN)NC(=O)[C@H](CCCNC(=N)N)NC(=O)CNC(=O)[C@H](Cc1ccc(O)cc1)NC(C)=O)C(=O)N[C@@H](CCC(=O)O)C(=O)N1CCC[C@H]1C(=O)N[C@@H](Cc1cnc[nH]1)C(=O)N[C@@H](CC(=O)O)C(=O)N[C@@H](Cc1c[nH]c2ccccc12)C(=O)N[C@H](C(=O)N[C@@H](CCCCN)C(=O)N[C@H]1CSCC(=O)NCCC[C@@H](C(=O)N[C@@H](CCCCN)C(=O)N[C@H](C(=O)N[C@@H](CC(=O)O)C(=O)N[C@@H](CCC(N)=O)C(=O)N[C@H](C(=O)N[C@H](C(=O)N[C@@H](Cc2cnc[nH]2)C(=O)N[C@@H](CC(=O)O)C(=O)N[C@@H](Cc2ccccc2)C(=O)N[C@H](C(=O)N[C@@H](CC(=O)O)C(=O)N[C@@H](CCCCN)C(=O)O)C(C)C)[C@@H](C)CC)[C@@H](C)CC)[C@@H](C)CC)NC(=O)[C@H]([C@@H](C)O)NC(=O)[C@H]([C@@H](C)CC)NC1=O)[C@@H](C)O`, the inhibition in [2] was found to be 99%; in the series on Vero [12], 80%. Moreover, the Activity entry in the series on Vero [5] is “Non-toxic”.
